Test results published in ChEMBL document CHEMBL4190330, “Discovery of Potent and Selective A2A Antagonists with Efficacy in Animal Models of Parkinson's Disease and Depression” (ACS Med Chem Lett, 2017).

target: T1, Adenosine receptor A2a (Homo sapiens, UniProt P29274); assay: Displacement of [3H]ZM241385 from human A2A receptor expressed in HEK293 cell membranes after 90 mins radioligand binding assay
Procedure, shortened: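 Membranes from HEK-293 cells overexpressing the relevant human adenosine receptor subtype; all points in triplicate; Ki derived from 8-concentration IC50 curves.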

T1 sequence (P29274 whole entry): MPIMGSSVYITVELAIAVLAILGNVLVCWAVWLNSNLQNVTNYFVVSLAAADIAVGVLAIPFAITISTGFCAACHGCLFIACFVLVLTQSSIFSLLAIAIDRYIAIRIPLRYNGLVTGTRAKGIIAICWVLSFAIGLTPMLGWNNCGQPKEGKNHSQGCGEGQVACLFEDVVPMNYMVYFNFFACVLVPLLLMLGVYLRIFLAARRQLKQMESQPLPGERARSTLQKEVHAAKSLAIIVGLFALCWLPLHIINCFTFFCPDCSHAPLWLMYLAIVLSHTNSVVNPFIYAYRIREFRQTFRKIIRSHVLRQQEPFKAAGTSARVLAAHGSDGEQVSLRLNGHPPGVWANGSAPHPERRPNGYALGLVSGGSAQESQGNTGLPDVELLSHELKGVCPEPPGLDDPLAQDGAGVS

Structure (SMILES)	Ki [nM]
Cn1c(=O)n(CCN2CCN(c3ccc(C(F)(F)F)cc3)CC2)c2nc(N)n3nc(-c4ccco4)nc3c21	3.1
Cc1ccc(N2CCN(CCn3c(=O)n(C)c4c3nc(N)n3nc(-c5ccco5)nc43)CC2)cc1	1.4
Cc1ccc(N2CCN(CCn3c(=O)n(C)c4c3nc(N)n3nc(-c5ccco5)nc43)CC2)nc1	1.7

Other lines, results leading:

Ki [nM]	Structure (SMILES)
0.5	COCCOc1cccc(N2CCN(CCn3c(=O)n(C)c4c3nc(N)n3nc(-c5ccco5)nc43)CC2)c1
0.9	COCCOc1cc(F)c(N2CCN(CCn3c(=O)n(C)c4c3nc(N)n3nc(-c5ccco5)nc43)CC2)cc1F
0.7	COCCOc1ccc(N2CCN(CCn3c(=O)n(C)c4c3nc(N)n3nc(-c5ccco5)nc43)CC2)cc1F

target: Adenosine receptor A2a (Rattus norvegicus, UniProt P30543); assay: Antagonist activity at rat A2A receptor assessed as reduction in CGS-21680-induced cAMP level pretreated for 15 mins followed by CGS-21680 addition measured after 30 mins by HTRF assay; format: functional
Sequence (P30543 whole entry): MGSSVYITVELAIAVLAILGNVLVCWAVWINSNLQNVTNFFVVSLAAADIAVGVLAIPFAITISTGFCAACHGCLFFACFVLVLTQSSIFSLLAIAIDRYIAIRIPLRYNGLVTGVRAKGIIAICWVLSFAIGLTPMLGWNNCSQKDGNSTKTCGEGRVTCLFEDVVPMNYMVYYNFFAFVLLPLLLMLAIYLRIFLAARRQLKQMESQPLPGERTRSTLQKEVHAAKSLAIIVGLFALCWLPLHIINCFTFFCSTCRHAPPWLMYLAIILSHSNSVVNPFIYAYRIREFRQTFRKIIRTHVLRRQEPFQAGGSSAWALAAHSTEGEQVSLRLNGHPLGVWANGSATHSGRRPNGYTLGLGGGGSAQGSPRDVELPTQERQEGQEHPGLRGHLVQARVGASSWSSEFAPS
Procedure, shortened: (§1)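 HTRF-based cAMP functional assay; each compound tested at 12 concentrations, every point in triplicate; Ki given as mean of two independent experiments (n=2).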

Ki [nM]	Structure (SMILES)
3.9	COCCOc1cccc(N2CCN(CCn3c(=O)n(C)c4c3nc(N)n3nc(-c5ccco5)nc43)CC2)c1
0.74	Cc1ccc(N2CCN(CCn3c(=O)n(C)c4c3nc(N)n3nc(-c5ccco5)nc43)CC2)cc1
0.65	Cc1ccc(N2CCN(CCn3c(=O)n(C)c4c3nc(N)n3nc(-c5ccco5)nc43)CC2)nc1

target: T1, Adenosine receptor A2a; assay: Antagonist activity at human A2A receptor expressed in HEK293 cell membranes assessed as reduction in CGS-21680-induced cAMP level pretreated for 15 mins followed by CGS-21680 addition measured after 30 mins by HTRF assay; format: functional, cell-based; procedure, shortened: as §1

Structure (SMILES)	Ki [nM]
Cc1ccc(N2CCN(CCn3c(=O)n(C)c4c3nc(N)n3nc(-c5ccco5)nc43)CC2)cc1	1.1
Cc1ccc(N2CCN(CCn3c(=O)n(C)c4c3nc(N)n3nc(-c5ccco5)nc43)CC2)nc1	0.4

Second part, the compound after the results:

Ki [nM]	Structure (SMILES)
0.5	COCCOc1cccc(N2CCN(CCn3c(=O)n(C)c4c3nc(N)n3nc(-c5ccco5)nc43)CC2)c1
1.2	COCCOc1cc(F)c(N2CCN(CCn3c(=O)n(C)c4c3nc(N)n3nc(-c5ccco5)nc43)CC2)cc1F

test system: not listed separately; assay: Metabolic stability in human liver microsomes; format: ADME, microsome

Structure (SMILES)	Stability
Cn1c(=O)n(CCN2CCN(c3ccc(C(F)(F)F)cc3)CC2)c2nc(N)n3nc(-c4ccco4)nc3c21	Stable
Cc1ccc(N2CCN(CCn3c(=O)n(C)c4c3nc(N)n3nc(-c5ccco5)nc43)CC2)cc1	Stable
Cc1ccc(N2CCN(CCn3c(=O)n(C)c4c3nc(N)n3nc(-c5ccco5)nc43)CC2)nc1	Stable

Further lines, results first:

Stability	Structure (SMILES)
Stable	COCCOc1cccc(N2CCN(CCn3c(=O)n(C)c4c3nc(N)n3nc(-c5ccco5)nc43)CC2)c1
Stable	COCCOc1cc(F)c(N2CCN(CCn3c(=O)n(C)c4c3nc(N)n3nc(-c5ccco5)nc43)CC2)cc1F
Stable	COCCOc1ccc(N2CCN(CCn3c(=O)n(C)c4c3nc(N)n3nc(-c5ccco5)nc43)CC2)cc1F

target: T2, Adenosine receptor A1 (Homo sapiens) (UniProt P30542); assay: Displacement of [3H]-DPCPX from human A1 receptor expressed in HEK293 cell membranes at 1 uM after 90 mins radioligand binding assay relative to control
T2 sequence (whole entry): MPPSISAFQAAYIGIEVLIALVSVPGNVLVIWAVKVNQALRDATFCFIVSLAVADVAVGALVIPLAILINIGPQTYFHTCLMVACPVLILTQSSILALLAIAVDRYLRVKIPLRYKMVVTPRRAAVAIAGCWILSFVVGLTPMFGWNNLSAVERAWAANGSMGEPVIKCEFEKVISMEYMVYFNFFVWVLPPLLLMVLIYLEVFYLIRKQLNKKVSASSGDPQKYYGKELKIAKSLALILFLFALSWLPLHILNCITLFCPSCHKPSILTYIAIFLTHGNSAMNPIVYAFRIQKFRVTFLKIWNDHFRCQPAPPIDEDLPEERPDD

Structure (SMILES)	inhibition [%]
Cn1c(=O)n(CCN2CCN(c3ccc(C(F)(F)F)cc3)CC2)c2nc(N)n3nc(-c4ccco4)nc3c21	57
Cc1ccc(N2CCN(CCn3c(=O)n(C)c4c3nc(N)n3nc(-c5ccco5)nc43)CC2)cc1	45
Cc1ccc(N2CCN(CCn3c(=O)n(C)c4c3nc(N)n3nc(-c5ccco5)nc43)CC2)nc1	61

Next, values leading:

inhibition [%]	Structure (SMILES)
63	COCCOc1cccc(N2CCN(CCn3c(=O)n(C)c4c3nc(N)n3nc(-c5ccco5)nc43)CC2)c1
58	COCCOc1cc(F)c(N2CCN(CCn3c(=O)n(C)c4c3nc(N)n3nc(-c5ccco5)nc43)CC2)cc1F
68	COCCOc1ccc(N2CCN(CCn3c(=O)n(C)c4c3nc(N)n3nc(-c5ccco5)nc43)CC2)cc1F

test system: not listed separately; assay: Metabolic stability in rat liver microsomes; format: ADME, microsome

Structure (SMILES)	Stability
Cn1c(=O)n(CCN2CCN(c3ccc(C(F)(F)F)cc3)CC2)c2nc(N)n3nc(-c4ccco4)nc3c21	Stable
Cc1ccc(N2CCN(CCn3c(=O)n(C)c4c3nc(N)n3nc(-c5ccco5)nc43)CC2)cc1	Stable
Cc1ccc(N2CCN(CCn3c(=O)n(C)c4c3nc(N)n3nc(-c5ccco5)nc43)CC2)nc1	Stable

The remaining lines, values ahead:

Stability	Structure (SMILES)
Stable	COCCOc1cccc(N2CCN(CCn3c(=O)n(C)c4c3nc(N)n3nc(-c5ccco5)nc43)CC2)c1
Stable	COCCOc1cc(F)c(N2CCN(CCn3c(=O)n(C)c4c3nc(N)n3nc(-c5ccco5)nc43)CC2)cc1F
Stable	COCCOc1ccc(N2CCN(CCn3c(=O)n(C)c4c3nc(N)n3nc(-c5ccco5)nc43)CC2)cc1F
